# Experimental data published in ChEMBL document CHEMBL1149591, “QSAR studies and pharmacophore identification for arylsubstituted cycloalkenecarboxylic acid methyl esters with affinity for the human dopamine transporter” (Bioorg Med Chem, 2007).
# Target: Sodium-dependent dopamine transporter (Homo sapiens, UniProt Q01959)
# Assay: Inhibition of human DAT expressed in COS1 cells
# Format: cell-based, COS-1
# Details: read-out: -Log Ki (converted)
# Outline: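 COS-1 cells stably transfected with hDAT (pIRES, Blasticidin selection), grown in DMEM/10% FCS at 37 °C, 5% CO2. Membranes homogenized in 150 mM NaCl/50 mM Tris/20 mM EDTA, resuspended in PBSCM.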
# Sequence of Sodium-dependent dopamine transporter (Q01959 whole entry): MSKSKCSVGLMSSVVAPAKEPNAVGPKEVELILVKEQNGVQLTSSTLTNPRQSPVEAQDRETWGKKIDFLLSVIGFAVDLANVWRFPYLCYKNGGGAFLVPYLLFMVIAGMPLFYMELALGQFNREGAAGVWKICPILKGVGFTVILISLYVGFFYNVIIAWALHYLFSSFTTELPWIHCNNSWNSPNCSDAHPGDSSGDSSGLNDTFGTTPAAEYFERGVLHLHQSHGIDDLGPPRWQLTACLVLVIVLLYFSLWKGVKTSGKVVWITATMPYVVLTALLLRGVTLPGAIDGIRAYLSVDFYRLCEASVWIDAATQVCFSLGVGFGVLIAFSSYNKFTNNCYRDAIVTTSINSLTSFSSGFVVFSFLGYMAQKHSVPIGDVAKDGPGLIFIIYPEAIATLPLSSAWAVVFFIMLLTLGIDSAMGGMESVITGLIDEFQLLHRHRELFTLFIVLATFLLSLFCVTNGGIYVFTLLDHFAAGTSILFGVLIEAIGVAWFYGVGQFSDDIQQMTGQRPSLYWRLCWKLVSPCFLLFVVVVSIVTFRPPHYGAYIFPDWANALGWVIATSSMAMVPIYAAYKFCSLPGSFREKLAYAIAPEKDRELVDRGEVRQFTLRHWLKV
row,Structure (SMILES),Ki [µM]
1,COC(=O)C1=C(c2cccc(Cl)c2)CCCC1,117
2,COC(=O)C1=C(c2ccc3ccccc3c2)CCCC1,11.7
3,COC(=O)C1=C(c2cccc(Cl)c2)CCC1,34.7
4,COC(=O)C1=C(c2ccc(C(C)=O)cc2)CCC1,331
5,COC(=O)C1=C(c2ccc(Cl)cc2)C2CCC1N2 (stereo unspecified),26.9
6,COC(=O)C1=C(c2ccc(Cl)cc2)C2CCC1O2 (stereo unspecified),18.2
7,COC(=O)C1=C(c2ccc3ccccc3c2)C2CCC1N2 (stereo unspecified),1.74
8,COC(=O)C1=C(c2ccc(-c3ccccc3)cc2)C2CCC1C2 (stereo unspecified),603
9,COC(=O)C1=C(c2ccc(Cl)c(Cl)c2)C2CCC1C2 (stereo unspecified),6.76
10,COC(=O)C1=C(c2cccc(Cl)c2Cl)C2CCC1C2 (stereo unspecified),14.8
11,COC(=O)C1=C(c2cccc(Cl)c2)C2CCC1N2 (stereo unspecified),33.9
12,COC(=O)C1=C(c2ccc(Cl)c(Cl)c2)CCC1,1.95
13,COC(=O)C1=C(c2ccc(-c3ccccc3)cc2)C2CCC1N2 (stereo unspecified),24.5
14,COC(=O)C1=C(c2ccc3ccccc3c2)C2CCC1C2 (stereo unspecified),4.27
15,COC(=O)C1=C(c2ccc(Cl)cc2Cl)C2CCC1C2 (stereo unspecified),22.9
16,COC(=O)C1=C(c2cccc(Cl)c2)C2CCC1C2 (stereo unspecified),105
17,COC(=O)C1=C(c2ccccc2)C2CCC1N2 (stereo unspecified),447
18,COC(=O)C1=C(c2ccc3ccccc3c2)CCC1,4.17
19,COC(=O)C1=C(c2ccc(Cl)c(Cl)c2)C2CCC1N2 (stereo unspecified),1.1
20,COC(=O)C1=C(c2ccccc2)C2CCC1C2 (stereo unspecified),646
21,COC(=O)C1=C(c2ccc(Cl)cc2)C2CCC1C2 (stereo unspecified),25.1
22,COC(=O)C1=C(c2ccccc2Cl)C2CCC1C2 (stereo unspecified),372

# Same assay, conditions: read-out: Ki
row,Structure (SMILES),Ki [µM]
1,COC(=O)C1=C(c2cc(C)c(C)cc2C)C2CCC1C2 (stereo unspecified),32.2
2,COC(=O)C1=C(c2cccc([N+](=O)[O-])c2)C2CCC1N2 (stereo unspecified),232
3,COC(=O)C1=C(c2ccc(C)c(F)c2)C2CCC1C2 (stereo unspecified),56
4,COC(=O)C1=C(c2ccc([N+](=O)[O-])cc2)C2CCC1N2 (stereo unspecified),67.9
